ChEMBL document CHEMBL4130550, “Antiproliferative Dimeric Aporphinoid Alkaloids from the Roots of Thalictrum cultratum” (J Nat Prod, 2017)

Legend:
PC-3 [1] = assay: Antiproliferative activity against human PC3 cells by MTT assay; assay type: functional, cell-based
How it was run: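 PC-3 (ATCC) in supplemented RPMI-1640 with 10% FBS at 37 °C, 5% CO2. Log-phase cells get graded concentrations in triplicate. MTT (5 mg/mL solution) is added for a further 4 h, then dissolved in DMSO and read at 490 nm. IC50 is from the average of three parallel experiments. Negative reference is 0.1% DMSO.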

HL-60 [2] = assay: Antiproliferative activity against human HL60 cells after 72 hrs by tryphan blue staining based hematocytometric method; assay type: functional, cell-based; conditions: HL-60, 72 h
How it was run: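 HL-60 (ATCC) in RPMI-1640 with 10% heat-inactivated FBS, 1 mM glutamine and penicillin/streptomycin, 37 °C, 5% CO2. Cells at 4.5 × 10^4 cells/mL are exposed to a concentration gradient (DMSO stock diluted in absolute EtOH) for 72 h. Trypan blue is added and total cells are counted on a hematocytometer. IC50 is the mean of three parallel experiments. Negative reference is 0.1% DMSO.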

HL-60 [3] = assay: Potency index, ratio of 5-fluorouracil IC50 to compound IC50 for human HL60 cells; assay type: functional
PC-3 [4] = assay: Potency index, ratio of camptothecin IC50 to compound IC50 for human PC3 cells; assay type: functional
PC-3 [5] = assay: Potency index, ratio of 5-fluorouracil IC50 to compound IC50 for human PC3 cells; assay type: functional

Question: With `COc1cc2c(c(O)c1OC)CCN(C)[C@H]2Cc1ccc(Oc2c(OC)c(OC)cc3c2cc2c4c(c(OC)c(OC)c(OC)c43)CCN2C)cc1` as the compound, how does the IC50 (PC-3 [1]) read?
Answer: Its IC50 is 7.1 µM.

Question: And the IC50 (HL-60 [2])?
Answer: The IC50 was 4.28 µM.

Question: `CC[C@@]1(O)C(=O)OCc2c1cc1n(c2=O)Cc2cc3ccccc3nc2-1` [CAMPTOTHECIN] was tested. Which IC50 (PC-3 [1]) did it give?
Answer: Its IC50 is 6.96 µM.

Question: What about the IC50 (HL-60 [2]) of the same compound?
Answer: The IC50 was 0.92 µM.

Question: Which IC50 (PC-3 [1]) does the source give for `COc1cc2c(cc1OC)C1=Cc3c(cc(OC)c(OC)c3Oc3cc4c(cc3OC)-c3c(OC)c(OC)c(OC)c5c3[C@H](C4)N(C)CC5)CN1CC2` here?
Answer: The IC50 was 11.6 µM.

Question: And the IC50 (HL-60 [2])?
Answer: Its IC50 is 1.77 µM.

Question: How did the IC50 (PC-3 [1]) turn out when `COc1cc2c(c(O)c1OC)CCN(C)[C@H]2Cc1ccc(Oc2c3c(cc(OC)c2OC)-c2c(OC)c(OC)cc4c2[C@H](C3)N(C)CC4)cc1` was run?
Answer: The IC50 was 5.85 µM.

Question: And the IC50 (HL-60 [2])?
Answer: The IC50 was 2.1 µM.

Question: How did the IC50 (PC-3 [1]) turn out when `COc1cc2c(c(O)c1OC)CC[N@+](C)([O-])[C@H]2Cc1ccc(Oc2c3c(cc(OC)c2OC)-c2c(OC)c(OC)c(OC)c4c2[C@H](C3)N(C)CC4)cc1` was run?
Answer: The IC50 was 12.7 µM.

Question: What about the IC50 (HL-60 [2]) of the same compound?
Answer: Its IC50 is 2.86 µM.

Question: What does the source list for `COc1cc2c(cc1OC)[C@H](Cc1ccc(Oc3c4c(cc(OC)c3OC)-c3c(OC)c(OC)c(OC)c5c3[C@H](C4)N(C)CC5)cc1)N(C)CC2` [THALIFABERINE]?
Answer: IC50 (PC-3 [1]): 7.27 µM; IC50 (HL-60 [2]): 1.58 µM

Question: `COc1cc2c(c(O)c1OC)CCN(C)[C@H]2Cc1ccc(Oc2c3c(cc(OC)c2OC)-c2c(OC)c(OC)c(OC)c4c2[C@H](C3)N(C)CC4)cc1` was tested. Which “Ratio IC50” value (HL-60 [3]) did it give?
Answer: The value was 2.

Question: And the IC50 (PC-3 [1])?
Answer: Its IC50 is 2.47 µM.

Question: What about the “Ratio IC50” value (PC-3 [4]) of the same compound?
Answer: The value was 3.

Question: And the “Ratio IC50” value (PC-3 [5])?
Answer: Its value is 9.

Question: And the IC50 (HL-60 [2])?
Answer: The IC50 was 1.01 µM.

Question: `COc1cc2c(c(Oc3ccc(C[C@H]4c5cc(OC)c(OC)c(OC)c5CC[N@+]4(C)[O-])cc3)c1OC)C[C@H]1c3c(c(OC)c(OC)c(OC)c3-2)CCN1C` was tested. Which IC50 (PC-3 [1]) did it give?
Answer: Its IC50 is 8.35 µM.

Question: And the IC50 (HL-60 [2])?
Answer: The IC50 was 4.21 µM.

Question: For `COc1cc2c(c(Oc3ccc(C[C@H]4c5cc(OC)c(OC)c(OC)c5CC[N@@+]4(C)[O-])cc3)c1OC)C[C@H]1c3c(c(OC)c(OC)c(OC)c3-2)CCN1C`, which IC50 (PC-3 [1]) is on record?
Answer: Its IC50 is 13.4 µM.

Question: And the IC50 (HL-60 [2])?
Answer: The IC50 was 5.05 µM.

Question: How did the IC50 (PC-3 [1]) turn out when `COc1cc2c(cc1OC)-c1cc3c(Oc4cc5c(cc4OC)-c4c(OC)c(OC)c(OC)c6c4[C@H](C5)N(C)CC6)c(OC)c(OC)cc3c(=O)n1CC2` was run?
Answer: The IC50 was 3.72 µM.

Question: And the IC50 (HL-60 [2])?
Answer: Its IC50 is 10.3 µM.

Question: For `COc1cc2c(c(OC)c1OC)CCN(C)[C@H]2Cc1ccc(Oc2c(OC)c(OC)cc3c2cc2c4c(c(OC)c(OC)c(OC)c43)CCN2C)cc1`, which IC50 (PC-3 [1]) is on record?
Answer: The IC50 was 6.01 µM.

Question: What about the IC50 (HL-60 [2]) of the same compound?
Answer: Its IC50 is 2.12 µM.

Question: Which results are given for `COc1cc2c(cc1OC)[C@H](Cc1ccc(Oc3c4c(cc(OC)c3OC)-c3c(OC)c(OC)cc5c3[C@H](C4)N(C)CC5)cc1)N(C)CC2`?
Answer: IC50 (PC-3 [1]): 2.72 µM; IC50 (HL-60 [2]): 1.44 µM

Question: For `O=c1[nH]cc(F)c(=O)[nH]1` [FLUOROURACIL], which IC50 (PC-3 [1]) is on record?
Answer: The IC50 was 22 µM.

Question: Which results are given for `COc1cc2c(c(Oc3ccc(C[C@H]4c5cc(OC)c(OC)c(OC)c5CCN4C)cc3)c1OC)C[C@H]1c3c(c(OC)c(OC)c(OC)c3-2)CCN1C`?
Answer: IC50 (PC-3 [1]): 6.05 µM; IC50 (HL-60 [2]): 1.16 µM

Question: `COc1cc2c(cc1OC)[C@H](Cc1ccc(Oc3c(OC)c(OC)cc4c3cc3c5c(cc(OC)c(OC)c54)CCN3C)cc1)N(C)CC2` was tested. Which IC50 (PC-3 [1]) did it give?
Answer: Its IC50 is 7.86 µM.

Question: And the IC50 (HL-60 [2])?
Answer: The IC50 was 4.09 µM.

Question: Which IC50 (PC-3 [1]) does the source give for `COc1cc2c(c3c1OCO3)CCN(C)[C@H]2Cc1ccc(Oc2c(OC)c(OC)cc3c2cc2c4c(c(OC)c(OC)c(OC)c43)CCN2C)cc1` here?
Answer: Its IC50 is 3.29 µM.

Question: And the IC50 (HL-60 [2])?
Answer: The IC50 was 1.77 µM.

Question: Which results are given for `COc1cc2c(c(O)c1OC)CC[N@@+](C)([O-])[C@H]2Cc1ccc(Oc2c3c(cc(OC)c2OC)-c2c(OC)c(OC)c(OC)c4c2[C@H](C3)N(C)CC4)cc1`?
Answer: IC50 (PC-3 [1]): 18.7 µM; IC50 (HL-60 [2]): 4.57 µM

Question: With `COc1cc2c(cc1OC)[C@H](Cc1ccc(Oc3c(OC)c(OC)cc4c3cc3c5c(c(OC)c(OC)c(OC)c54)CCN3C)cc1)N(C)CC2` as the compound, how does the IC50 (PC-3 [1]) read?
Answer: The IC50 was 2.56 µM.

Question: And the IC50 (HL-60 [2])?
Answer: Its IC50 is 2.41 µM.
